The source of these data is ChEMBL document CHEMBL1149106, “Design, synthesis, and evaluation of aza-peptide epoxides as selective and potent inhibitors of caspases-1, -3, -6, and -8” (J Med Chem, 2004).

Activity calls are given as the source filed them. No cut-off for these calls is given here.

One assay deals with Pepsin A (Sus scrofa) (UniProt P00791). Put plainly: Tested for inhibition of porcine pepsin by the compound; NI = No Inhibition.
The next assay deals with T1, Caspase-1 (Homo sapiens) (UniProt P29466).
T1 sequence (whole entry): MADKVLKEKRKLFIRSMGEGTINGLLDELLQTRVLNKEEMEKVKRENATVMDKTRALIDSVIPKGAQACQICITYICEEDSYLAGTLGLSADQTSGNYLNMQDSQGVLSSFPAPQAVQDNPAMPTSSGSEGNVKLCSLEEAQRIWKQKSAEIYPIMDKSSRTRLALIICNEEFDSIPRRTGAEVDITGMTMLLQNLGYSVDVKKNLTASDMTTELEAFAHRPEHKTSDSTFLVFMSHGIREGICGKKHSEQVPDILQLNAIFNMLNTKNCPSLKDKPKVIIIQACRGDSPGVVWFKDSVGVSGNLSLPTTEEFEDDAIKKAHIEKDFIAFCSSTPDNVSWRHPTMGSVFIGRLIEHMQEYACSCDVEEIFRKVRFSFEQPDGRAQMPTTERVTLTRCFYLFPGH
Put plainly: Second-order inhibition rate of caspase-1 was determined by progress curve method. Put shortly: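 Caspase-1 assay buffer: 100 mM HEPES, 0.5 mM EDTA, 20% (v/v) glycerol, 5 mM DTT, pH 7.5. Substrate: Ac-YVAD-AMC.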

The next assay has as its target T2, Caspase-3 (Homo sapiens) (UniProt P42574).
T2 sequence (whole entry): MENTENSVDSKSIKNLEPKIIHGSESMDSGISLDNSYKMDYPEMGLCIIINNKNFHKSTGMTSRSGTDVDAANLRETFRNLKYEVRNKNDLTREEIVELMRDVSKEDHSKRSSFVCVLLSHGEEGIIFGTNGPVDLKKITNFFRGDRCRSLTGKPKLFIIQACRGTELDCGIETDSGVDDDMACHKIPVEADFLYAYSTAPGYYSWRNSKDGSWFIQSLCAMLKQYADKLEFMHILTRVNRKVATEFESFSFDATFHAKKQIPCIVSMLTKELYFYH
Nature of the assay: Second-order inhibition rate of caspase-3 was determined by progress curve method. Put shortly: (§1)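 Caspases-3, -6 and -8 were assayed in 50 mM HEPES, 100 mM NaCl, 0.1% (w/v) CHAPS, 10% (w/v) sucrose and 10 mM DTT, pH 7.4. Substrate: Cbz-DEVD-AFC or Cbz-DEVD-AMC.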

Assay [1] is described as follows: Tested for inhibition of chymotrypsinogen by the compound; ND = Not determined.
For another assay, the target named is T3, Caspase-6 (Homo sapiens) (UniProt P55212).
T3 sequence (whole entry): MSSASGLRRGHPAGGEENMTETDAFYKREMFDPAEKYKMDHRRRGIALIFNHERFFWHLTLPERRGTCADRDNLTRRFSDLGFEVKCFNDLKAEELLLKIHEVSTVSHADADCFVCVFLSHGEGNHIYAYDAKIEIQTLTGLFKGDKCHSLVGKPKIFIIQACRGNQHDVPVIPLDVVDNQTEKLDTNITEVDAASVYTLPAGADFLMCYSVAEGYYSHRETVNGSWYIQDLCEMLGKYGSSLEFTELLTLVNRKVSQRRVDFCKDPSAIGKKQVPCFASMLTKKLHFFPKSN
Nature of the assay: Second-order inhibition rate of caspase-6 was determined by progress curve method. The method in brief: as §1

The target of assay [2] is Cathepsin D (Homo sapiens) (UniProt P07339). Put plainly: Tested for inhibition of human cathepsin D by the compound; NI = No Inhibition.
Another assay addresses Caspase-8 (Homo sapiens) (UniProt Q14790). Put plainly: Second-order inhibition rate of caspase-8 was determined by progress curve method. The method in brief: as §1
Assay [3] has as its target Human immunodeficiency virus type 1 protease (Human immunodeficiency virus 1) (UniProt Q72874). Nature of the assay: Tested for inhibition of HIV-1 protease by the compound; NI = No Inhibition.
Assay [4] concerns the target Plasmepsin II (Plasmodium falciparum) (UniProt P46925). Put plainly: Inhibition of plasmepsin-2 from Plasmodium falciparum; NI = No Inhibition.
A short description of assay [5]: Tested for inhibition of chymotrypsinogen by the compound; NI = No Inhibition.
Assay [6] has as its target T4, Papain (Carica papaya) (UniProt P00784).
T4 sequence (whole entry): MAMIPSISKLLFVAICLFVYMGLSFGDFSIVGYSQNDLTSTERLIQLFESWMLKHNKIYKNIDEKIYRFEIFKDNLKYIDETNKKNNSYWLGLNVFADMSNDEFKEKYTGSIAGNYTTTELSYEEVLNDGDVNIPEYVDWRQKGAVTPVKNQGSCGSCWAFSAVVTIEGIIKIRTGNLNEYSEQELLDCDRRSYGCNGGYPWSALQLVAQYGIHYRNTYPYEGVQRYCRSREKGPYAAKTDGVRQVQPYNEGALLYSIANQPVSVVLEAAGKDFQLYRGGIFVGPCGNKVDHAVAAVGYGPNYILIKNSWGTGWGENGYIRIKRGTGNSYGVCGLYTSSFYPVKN
Put plainly: Tested for inhibition of papain by the compound.

Assay [7] concerns the target Cathepsin B (Homo sapiens) (UniProt P07858). Nature of the assay: Tested for inhibition of cathepsin B by the compound.
Assay [8] has as its system Cathepsin B. Nature of the assay: Tested for inhibition of cathepsin B by the compound.
Assay [9] concerns the target Granzyme B (Homo sapiens) (UniProt P10144). Nature of the assay: Tested for inhibition of granzyme B by the compound; NI = No Inhibition.
Assay [10] concerns Cathepsin B. Put plainly: Tested for inhibition of cathepsin B by the compound; NI = No Inhibition.
Assay [11] deals with Cathepsin B (Homo sapiens) (UniProt P07858). Put plainly: Tested for inhibition of cathepsin B by the compound; NI = No Inhibition.
Assay [12] has as its target T4, Papain (Carica papaya). Nature of the assay: Tested for inhibition of papain by the compound; NI = No Inhibition.
Assay [13] has as its target Human immunodeficiency virus type 1 protease (Human immunodeficiency virus 1) (UniProt Q72874). Put plainly: Tested for inhibition of HIV-1 protease; NI = No Inhibition.

Sequence of Cathepsin D (Homo sapiens) (P07339 65-162 limits assumed): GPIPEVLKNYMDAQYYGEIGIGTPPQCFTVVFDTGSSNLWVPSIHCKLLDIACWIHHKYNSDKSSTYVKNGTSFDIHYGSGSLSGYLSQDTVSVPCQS
Sequence of Cathepsin D (Homo sapiens) (P07339 169-412 limits assumed): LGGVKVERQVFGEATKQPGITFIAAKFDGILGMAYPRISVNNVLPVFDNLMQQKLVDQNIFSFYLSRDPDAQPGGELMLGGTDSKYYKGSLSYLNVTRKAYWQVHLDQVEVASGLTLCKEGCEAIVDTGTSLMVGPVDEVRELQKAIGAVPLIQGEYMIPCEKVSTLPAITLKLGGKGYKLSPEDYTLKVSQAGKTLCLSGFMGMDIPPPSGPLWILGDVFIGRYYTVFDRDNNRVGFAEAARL
Sequence of Plasmepsin II (Plasmodium falciparum) (P46925 125-453 limits assumed): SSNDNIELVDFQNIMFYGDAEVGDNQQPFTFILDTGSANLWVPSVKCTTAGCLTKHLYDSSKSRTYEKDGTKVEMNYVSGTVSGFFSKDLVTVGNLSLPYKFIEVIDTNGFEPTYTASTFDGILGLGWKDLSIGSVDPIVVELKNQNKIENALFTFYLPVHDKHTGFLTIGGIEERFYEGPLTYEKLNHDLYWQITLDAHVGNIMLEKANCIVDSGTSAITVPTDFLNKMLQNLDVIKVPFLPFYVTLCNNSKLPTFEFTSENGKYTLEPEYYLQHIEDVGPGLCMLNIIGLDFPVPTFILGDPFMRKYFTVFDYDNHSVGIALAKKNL
Sequence of Pepsin A (Sus scrofa) (P00791 60-385 limits assumed): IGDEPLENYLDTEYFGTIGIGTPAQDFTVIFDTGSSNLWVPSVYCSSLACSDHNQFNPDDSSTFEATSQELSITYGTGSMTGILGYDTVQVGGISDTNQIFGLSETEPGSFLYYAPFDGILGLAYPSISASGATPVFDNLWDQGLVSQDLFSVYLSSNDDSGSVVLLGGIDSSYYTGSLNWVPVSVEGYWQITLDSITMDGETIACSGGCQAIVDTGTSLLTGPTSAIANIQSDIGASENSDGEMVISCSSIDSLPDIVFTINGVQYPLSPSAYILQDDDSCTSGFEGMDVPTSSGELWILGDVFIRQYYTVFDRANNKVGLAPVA
Sequence of Caspase-8 (Homo sapiens) (Q14790 217-374 limits assumed): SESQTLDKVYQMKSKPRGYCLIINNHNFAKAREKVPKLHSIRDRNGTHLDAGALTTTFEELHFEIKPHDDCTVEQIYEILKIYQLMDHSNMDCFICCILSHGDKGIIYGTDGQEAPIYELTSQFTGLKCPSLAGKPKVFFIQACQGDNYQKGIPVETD
Sequence of Caspase-8 (Homo sapiens) (Q14790 385-479 limits assumed): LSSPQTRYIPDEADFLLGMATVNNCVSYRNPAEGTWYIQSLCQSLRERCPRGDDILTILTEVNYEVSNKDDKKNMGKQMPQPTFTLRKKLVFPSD
Sequence of Granzyme B (Homo sapiens) (P10144 whole entry): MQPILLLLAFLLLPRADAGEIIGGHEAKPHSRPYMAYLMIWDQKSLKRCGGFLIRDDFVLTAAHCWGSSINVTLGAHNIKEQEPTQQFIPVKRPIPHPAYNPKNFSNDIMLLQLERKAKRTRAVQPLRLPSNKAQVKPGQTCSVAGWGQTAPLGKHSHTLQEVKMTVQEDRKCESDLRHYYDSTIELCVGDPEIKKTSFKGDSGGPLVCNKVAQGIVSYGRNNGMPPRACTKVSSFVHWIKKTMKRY

Take `CCOC(=O)[C@H]1O[C@@H]1C(=O)N(CC(=O)O)NC(=O)[C@@H](NC(=O)[C@H](CCC(=O)O)NC(=O)OCc1ccccc1)C(C)C`: the “k obs / 1” value (on Pepsin A (Sus scrofa); in [2]; in [3]; in assay [4]) was “inactive” throughout. In addition, the k2 was determined as 58500 M⁻¹ s⁻¹ at Caspase-1 (Homo sapiens), 50500 M⁻¹ s⁻¹ on Caspase-3 (Homo sapiens), 4180 M⁻¹ s⁻¹ at Caspase-6 (Homo sapiens) and 195000 M⁻¹ s⁻¹ on Caspase-8 (Homo sapiens). This compound also gave a k obs / 1 in assay [1] of 86 M⁻¹ s⁻¹.

As to `CC(C)[C@H](NC(=O)CCc1ccccc1)C(=O)N[C@@H](C)C(=O)NN(CC(=O)O)C(=O)[C@H]1O[C@@H]1C(=O)OCc1ccccc1` (stereo in doubt), the k obs / 1 is 21 M⁻¹ s⁻¹ in assay [5], under 10 M⁻¹ s⁻¹ on Papain (Carica papaya) [6], under 10 M⁻¹ s⁻¹ in [7] and “No inhibition” with Cathepsin B [8]. Further, the k2 at Caspase-1 (Homo sapiens) was determined as 18100 M⁻¹ s⁻¹; at Caspase-3 (Homo sapiens), 680 M⁻¹ s⁻¹.

As for `CCOC(=O)[C@H]1O[C@@H]1C(=O)N(CC(=O)O)NC(=O)[C@@H](NC(=O)C(CCC(=O)O)NC(=O)[C@H](CC(C)C)NC(=O)OCc1ccccc1)[C@@H](C)O` (stereo partly specified), the “k obs / 1” value (at Pepsin A (Sus scrofa); in assay [9]; in the assay with Cathepsin B [10]; in assay [11]; in [2]; in assay [3]) was “inactive” in each case. The “k obs / 1” value (on Papain (Carica papaya) [12]; in [4]) was “inactive” each time. The same compound returned a k obs / 1 in assay [5] of 36 M⁻¹ s⁻¹. Further, the k2 on Caspase-1 (Homo sapiens) came to 25700 M⁻¹ s⁻¹; at Caspase-3 (Homo sapiens), 3210 M⁻¹ s⁻¹; at Caspase-6 (Homo sapiens), 8620 M⁻¹ s⁻¹; on Caspase-8 (Homo sapiens), 61200 M⁻¹ s⁻¹.

Consider `CCOC(=O)[C@H]1O[C@@H]1C(=O)N(CC(=O)O)NC(=O)[C@H](C)NC(=O)[C@@H](NC(=O)CCc1ccccc1)C(C)C`, for which the “k obs / 1” value (on Pepsin A (Sus scrofa); in assay [2]; in assay [13]; in assay [4]) was “inactive” in each case. The k2 was determined as 32200 M⁻¹ s⁻¹ on Caspase-1 (Homo sapiens), 1040 M⁻¹ s⁻¹ at Caspase-3 (Homo sapiens), 75 M⁻¹ s⁻¹ on Caspase-6 (Homo sapiens) and 1570 M⁻¹ s⁻¹ at Caspase-8 (Homo sapiens).
